Assay results from ChEMBL document CHEMBL1165943, “Design and synthesis of new anticancer pyrimidines with multiple-kinase inhibitory effect” (Bioorg Med Chem, 2010).
pIC50: −log10 of the molar value. Several values for one entry are separate records, joined by “and”; a condition that tells them apart may be missing. Equal entries are not always repeated.

Tests used:
[1] = test system: A549; test: Cytotoxicity against human A549 cells assessed as cell growth at 1 uM after 48 hrs by sulforhodamine B assay; assay type: functional; conditions: A549, 48 h, read-out: Activity
Method in brief: (§1)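 Cells grown in RPMI 1640 with 5% FBS and 2 mM L-glutamine, seeded at 5,000–40,000 cells/well by doubling time. Time-zero plates TCA-fixed after 24 h. Five concentrations (10-fold or half-log dilutions from DMSO stock) added; 48 h at 37 °C, 5% CO2. Cold TCA fixation (final 10%, 60 min, 4 °C), 0.4% SRB stain, dye solubilized in 10 mM trizma base, A515.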

[2] = test system: TK-10; test: Growth inhibition of human TK10 cells after 48 hrs by sulforhodamine B assay; assay type: functional, cell-based; conditions: TK-10, 48 h; for CC50: read-out: LC50 (the source's name)
Method in brief: (§2)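 Cells grown in RPMI 1640 with 5% FBS and 2 mM L-glutamine, seeded at 5,000–40,000 cells/well according to doubling time. After 24 h, time-zero plates are TCA-fixed. Five concentrations (10-fold or ½log dilutions, DMSO stocks) are applied for 48 h at 37 °C, 5% CO₂. Cells are TCA-fixed, SRB-stained and read at 515 nm. IC₅₀ is taken from [(Ti−Tz)/(C−Tz)]×100 = 50.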

[3] = test system: SNB-75; test: Growth inhibition of human SNB75 cells after 48 hrs by sulforhodamine B assay; assay type: functional, cell-based; conditions: for CC50: read-out: LC50 (the source's name); method in brief: as §2
[4] = test system: OVCAR-8; test: Cytotoxicity against human OVCAR8 cells assessed as cell growth at 0.01 uM after 48 hrs by sulforhodamine B assay; assay type: functional; conditions: OVCAR-8, 48 h, read-out: Activity
[5] = test system: T47D; test: Cytotoxicity against human T47D cells assessed as cell growth at 0.01 uM after 48 hrs by sulforhodamine B assay; assay type: functional; conditions: read-out: Activity
[6] = test system: SNB-19; test: Cytotoxicity against human SNB19 cells assessed as cell growth at 10 uM after 48 hrs by sulforhodamine B assay; assay type: functional; conditions: SNB-19, 48 h, read-out: Activity
[7] = test system: CAKI-1; test: Growth inhibition of human Caki1 cells after 48 hrs by sulforhodamine B assay; assay type: functional, cell-based; conditions: CAKI-1, 48 h
Method in brief: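 Five-dose SRB assay. Cells in RPMI 1640 with 5% FBS and 2 mM L-glutamine were seeded at 5,000–40,000 cells/well, with a TCA-fixed time-zero plate (Tz) taken at 24 h. Compound stocks were in DMSO, serially diluted 10-fold or ½-log to five concentrations, and incubated 48 h at 37 °C. Plates were stained with SRB and read at 515 nm. IC₅₀ was taken where [(Ti−Tz)/(C−Tz)]×100 = 50.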

[8] = test system: SF-295; test: Cytotoxicity against human SF295 cells assessed as cell growth at 0.01 uM after 48 hrs by sulforhodamine B assay; assay type: functional; conditions: SF-295, 48 h, read-out: Activity
[9] = test system: TK-10; test: Cytotoxicity against human TK10 cells assessed as cell growth at 0.01 uM after 48 hrs by sulforhodamine B assay; assay type: functional; conditions: TK-10, 48 h, read-out: Activity
[10] = test system: HCT-15; test: Growth inhibition of human HCT15 cells after 48 hrs by sulforhodamine B assay; assay type: functional, cell-based; conditions: HCT-15, 48 h; for CC50: read-out: LC50 (the source's name); method in brief: as §2
[11] = test system: NCI-H23; test: Cytotoxicity against human NCI-H23 cells assessed as cell growth at 10 uM after 48 hrs by sulforhodamine B assay; assay type: functional; conditions: NCI-H23, 48 h, read-out: Activity
[12] = test system: UACC-62; test: Cytotoxicity against human UACC62 cells assessed as cell growth at 1 uM after 48 hrs by sulforhodamine B assay; assay type: functional; conditions: UACC-62, 48 h, read-out: Activity
[13] = test system: UACC-62; test: Growth inhibition of human UACC62 cells after 48 hrs by sulforhodamine B assay; assay type: functional, cell-based; conditions: UACC-62, 48 h; method in brief: as §2
[14] = test system: COLO 205; test: Cytotoxicity against human COLO205 cells assessed as cell growth at 10 uM after 48 hrs by sulforhodamine B assay; assay type: functional; conditions: COLO 205, 48 h, read-out: Activity; method in brief: as §1
[15] = test system: SK-MEL-2; test: Growth inhibition of human SK-MEL-2 cells after 48 hrs by sulforhodamine B assay; assay type: functional, cell-based; conditions: SK-MEL-2, 48 h; for CC50: read-out: LC50 (the source's name); method in brief: as §2
[16] = test system: MDA-MB-435; test: Cytotoxicity against human MDA-MB-435 cells assessed as cell growth at 100 nM after 48 hrs by sulforhodamine B assay; assay type: functional; conditions: MDA-MB-435, 48 h, read-out: Activity
[17] = test system: OVCAR-4; test: Growth inhibition of human OVCAR4 cells after 48 hrs by sulforhodamine B assay; assay type: functional, cell-based; conditions: for CC50: read-out: LC50 (the source's name); method in brief: as §2
[18] = test system: SK-MEL-5; test: Growth inhibition of human SK-MEL-5 cells after 48 hrs by sulforhodamine B assay; assay type: functional, cell-based; conditions: for CC50: read-out: LC50 (the source's name); method in brief: as §2
[19] = test system: SN12C; test: Cytotoxicity against human SN12C cells assessed as cell growth at 100 nM after 48 hrs by sulforhodamine B assay; assay type: functional; conditions: read-out: Activity
[20] = test system: HOP-62; test: Cytotoxicity against human HOP62 cells assessed as cell growth at 1 uM after 48 hrs by sulforhodamine B assay; assay type: functional; conditions: HOP-62, 48 h, read-out: Activity
[21] = test system: SF-539; test: Cytotoxicity against human SF539 cells assessed as cell growth at 10 uM after 48 hrs by sulforhodamine B assay; assay type: functional; conditions: SF-539, 48 h, read-out: Activity
[22] = test system: SW-620; test: Cytotoxicity against human SW620 cells assessed as cell growth at 1 uM after 48 hrs by sulforhodamine B assay; assay type: functional; conditions: SW-620, 48 h, read-out: Activity
[23] = test system: EKVX; test: Cytotoxicity against human EKVX cells assessed as cell growth at 10 uM after 48 hrs by sulforhodamine B assay; assay type: functional; conditions: read-out: Activity
[24] = test system: NCI-H322M; test: Cytotoxicity against human NCI-H322M cells assessed as cell growth at 100 nM after 48 hrs by sulforhodamine B assay; assay type: functional; conditions: read-out: Activity
[25] = test system: SK-MEL-2; test: Cytotoxicity against human SK-MEL-2 cells assessed as cell growth at 0.01 uM after 48 hrs by sulforhodamine B assay; assay type: functional; conditions: SK-MEL-2, 48 h, read-out: Activity
[26] = test system: COLO 205; test: Cytotoxicity against human COLO205 cells assessed as cell growth at 0.01 uM after 48 hrs by sulforhodamine B assay; assay type: functional; conditions: COLO 205, 48 h, read-out: Activity; method in brief: as §1
[27] = test system: NCI-H322M; test: Cytotoxicity against human NCI-H322M cells assessed as cell growth at 1 uM after 48 hrs by sulforhodamine B assay; assay type: functional; conditions: read-out: Activity
[28] = test system: OVCAR-8; test: Cytotoxicity against human OVCAR8 cells assessed as cell growth at 100 nM after 48 hrs by sulforhodamine B assay; assay type: functional; conditions: OVCAR-8, 48 h, read-out: Activity
[29] = test system: NCI-H23; test: Cytotoxicity against human NCI-H23 cells assessed as cell growth at 0.001 uM after 48 hrs by sulforhodamine B assay; assay type: functional; conditions: NCI-H23, 48 h, read-out: Activity

Structure (SMILES): CC(=O)Nc1cccc(-c2ccc(-c3ccnc(NC(=O)Nc4cc(C(F)(F)F)cc(C(F)(F)F)c4)n3)cn2)c1.Cl
- growth at 1 µM [1]: 10%
- GI50 [2]: 16.8 µM
- pIC50 [2]: 4.77
- TGI [2]: 39.8 µM
- CC50 [2]: 94.1 µM
- GI50 ([3]; Homo sapiens, SNB-75, 48 h): 10.9 µM
- pIC50 ([3]; Homo sapiens, SNB-75, 48 h): 4.96
- TGI ([3]; Homo sapiens, SNB-75, 48 h): 30.5 µM
- CC50 ([3]; Homo sapiens, SNB-75, 48 h): 85.8 µM
- growth at 0.01 µM [4]: 96%
- growth at 0.01 µM [5]: 80%
- growth at 10 µM [6]: -88%
- GI50 [7]: 2.37 µM
- pIC50 [7]: 5.63
- LC50 (lethal concentration 50%) [7]: > 100 µM
- TGI [7]: 8.34 µM
- growth at 0.01 µM [8]: 94%
- growth at 0.01 µM [9]: 102%
- GI50 [10]: 3.62 µM
- pIC50 [10]: 5.44
- TGI [10]: 15 µM
- CC50 [10]: 45.1 µM
- growth at 10 µM [11]: -69%
- growth at 1 µM [12]: 12%
- GI50 [13]: 2.86 µM
- pIC50 [13]: 5.54
- LC50 (concentration causing 50% net cell kill) [13]: 35.7 µM
- TGI [13]: 12.7 µM
- growth at 10 µM [14]: 3%
- GI50 [15]: 5.65 µM
- pIC50 [15]: 5.25
- TGI [15]: 19.8 µM
- CC50 [15]: 52.4 µM
- growth at 0.1 µM [16]: 89%
- GI50 ([17]; Homo sapiens, OVCAR-4, 48 h): 1.57 µM
- TGI ([17]; Homo sapiens, OVCAR-4, 48 h): 11.1 µM
- pIC50 ([17]; Homo sapiens, OVCAR-4, 48 h, read-out: IC50): 5.80
- CC50 ([17]; Homo sapiens, OVCAR-4, 48 h): 39 µM
- GI50 ([18]; Homo sapiens, SK-MEL-5, 48 h): 1.35 µM
- TGI ([18]; Homo sapiens, SK-MEL-5, 48 h): 2.64 µM
- pIC50 ([18]; Homo sapiens, SK-MEL-5, 48 h, read-out: IC50): 5.87
- CC50 ([18]; Homo sapiens, SK-MEL-5, 48 h): 5.13 µM
- growth at 0.1 µM [19]: 86%
- growth at 1 µM [20]: 27%
- growth at 10 µM [21]: -98%
- growth at 1 µM [22]: -33%
- growth at 10 µM [23]: -7%
- growth at 0.1 µM [24]: 69%
- growth at 0.01 µM [25]: 94%
- growth at 0.01 µM [26]: 100%
- growth at 1 µM [27]: 12%
- growth at 0.1 µM [28]: 85%
- growth at 0.001 µM [29]: 91%

Structure (SMILES): CC(=O)c1ccccc1-c1ccc(-c2ccnc(NC(=O)Nc3cc(N4CCOCC4)cc(C(F)(F)F)c3)n2)cn1
- growth at 1 µM [1]: 82%
- GI50 [2]: > 100 µM
- pIC50 [2]: 5.26
- TGI [2]: > 100 µM
- CC50 [2]: > 100 µM
- TGI [3]: 100 µM and 27.5 µM
- GI50 ([3]; Homo sapiens, SNB-75, 48 h): 38.7 µM
- pIC50 ([3]; Homo sapiens, SNB-75, 48 h): 5.27
- CC50 ([3]; Homo sapiens, SNB-75, 48 h): > 100 µM
- growth at 0.01 µM [4]: 93%
- growth at 0.01 µM [5]: 102%
- growth at 10 µM [6]: 26%
- GI50 [7]: 6.89 µM
- pIC50 [7]: < 4.00
- LC50 (lethal concentration 50%) [7]: > 100 µM
- TGI [7]: > 100 µM
- growth at 0.01 µM [8]: 90%
- growth at 0.01 µM [9]: 117%
- GI50 [10]: > 100 µM
- pIC50 [10]: < 4.00
- TGI [10]: > 100 µM
- CC50 [10]: > 100 µM
- growth at 10 µM [11]: 60%
- growth at 1 µM [12]: 73%
- GI50 [13]: > 100 µM
- pIC50 [13]: < 4.00
- LC50 (concentration causing 50% net cell kill) [13]: > 100 µM
- TGI [13]: > 100 µM
- growth at 10 µM [14]: 115%
- GI50 [15]: > 100 µM
- pIC50 [15]: 4.80
- TGI [15]: 75.5 µM
- CC50 [15]: > 100 µM
- growth at 0.1 µM [16]: 92%
- TGI ([17]; Homo sapiens, OVCAR-4, 48 h): > 100 µM
- CC50 ([17]; Homo sapiens, OVCAR-4, 48 h): > 100 µM
- IC50 ([17]; ovcar-4): Not Active
- TGI ([18]; Homo sapiens, SK-MEL-5, 48 h): > 100 µM
- CC50 ([18]; Homo sapiens, SK-MEL-5, 48 h): > 100 µM
- IC50 ([18]; sk-mel-5): Not Active
- growth at 0.1 µM [19]: 83%
- growth at 1 µM [20]: 21%
- growth at 10 µM [21]: 56%
- growth at 1 µM [22]: 84%
- growth at 10 µM [23]: 74%
- growth at 0.1 µM [24]: 99%
- growth at 0.01 µM [25]: 105%
- growth at 0.01 µM [26]: 114%
- growth at 1 µM [27]: 88%
- growth at 0.1 µM [28]: 66%
- growth at 0.001 µM [29]: 98%
